In ChEMBL document CHEMBL1122127, “New anticancer agents: synthesis of 1,2-dihydropyrido[3,4-b]pyrazines (1-deaza-7,8-dihydropteridines)” (1982):
Blank lines part the entries; values can stand above or below the compound they belong to.

Columns and labels:
L1210 [1] = assay: Fraction of cell population of cultured lymphoid leukemia L1210 cells in mitosis at a dose of 0.3 uM after 24 hr; assay type: functional, Mus musculus
Mus musculus [2] = assay: Increase in life span at the highest nontoxic dose against P-388 tumor cell after 1,5,9 day at 12.5 mg/kg; assay type: functional; conditions: P388
Method in brief: (§1)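 Mice bearing lymphocytic leukemia P-388 (parental or drug-resistant sublines). The reported value is the increase in life span at the highest nontoxic dose tested.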

Mus musculus [3] = assay: Increase in life span at the highest nontoxic dose against P-388 tumor cell after 1,5,9 day at 6.25 mg/kg; conditions: P388
L1210 [4] = assay: Inhibitory concentration against proliferation of cultured lymphoid leukemia L1210 cells during 48 hrs.; assay type: functional; conditions: Mus musculus, L1210, 48 h; read-out: ID50 (the source's name)
Mus musculus [5] = assay: Increase in life span at the highest nontoxic dose against P-388 tumor cell […] at 200 mg/kg; assay type: functional; conditions: P388; method in brief: as §1
L1210 [6] = assay: Fraction of cell population of cultured lymphoid leukemia L1210 cells in mitosis at a dose of 0.3 uM after 12 hr; assay type: functional, Mus musculus
Mus musculus [7] = assay: Increase in life span at the highest nontoxic dose against methotrexate resistant cell line of P-388 tumor cell […] at 25 mg/kg; assay type: functional; conditions: P388; method in brief: as §1
L1210 [8] = assay: Fraction of cell population of cultured lymphoid leukemia L1210 cells in mitosis at a dose of 0.03 uM after 12 hr; assay type: functional, Mus musculus
Mus musculus [9] = assay: Increase in life span at the highest nontoxic dose against P-388 tumor cell […] at 50 mg/kg; assay type: functional; conditions: P388; method in brief: as §1
Mus musculus [10] = assay: Increase in life span at the highest nontoxic dose against P-388 tumor cell […] was determined at 25 mg/kg; assay type: functional; conditions: P388; method in brief: as §1
Mus musculus [11] = assay: Increase in life span at the highest nontoxic dose against P-388 tumor cell […] at 25 mg/kg; assay type: functional; conditions: P388; method in brief: as §1
Mus musculus [12] = assay: Increase in life span at the highest nontoxic dose against P-388 tumor cell […] at 90 mg/kg; assay type: functional; conditions: P388; method in brief: as §1
Mus musculus [13] = assay: Increase in life span at the highest nontoxic dose against P-388 tumor cell after 1,5,9 day at 30 mg/kg; assay type: functional; conditions: P388; method in brief: as §1
Mus musculus [14] = assay: Increase in life span at the highest nontoxic dose against P-388 tumor cell after 1-9 days at 25 mg/kg; assay type: functional; conditions: P388; method in brief: as §1
L1210 [15] = assay: Fraction of cell population of cultured lymphoid leukemia L1210 cells in mitosis at a dose of 0.1 uM after 12 hr; assay type: functional, Mus musculus
Mus musculus [16] = assay: Increase in life span at the highest nontoxic dose against Vincristine-resistant line of P-388 tumor cell […] at 12 mg/kg; assay type: functional; conditions: P388; method in brief: as §1
Mus musculus [17] = assay: Increase in life span at the highest nontoxic dose against P-388 tumor cell […] was determined at 100 mg/kg; assay type: functional; conditions: P388; method in brief: as §1
Mus musculus [18] = assay: Increase in life span at the highest nontoxic dose against P-388 tumor cell […] at 67 mg/kg; assay type: functional; conditions: P388; method in brief: as §1
L1210 [19] = assay: Fraction of cell population of cultured lymphoid leukemia L1210 cells in mitosis at a dose of 0.01 uM after 12 hr; assay type: functional, Mus musculus
Mus musculus [20] = assay: Increase in life span at the highest nontoxic dose against P-388 tumor cell after 1-5 days at 12 mg/kg; assay type: functional; conditions: P388; method in brief: as §1
Mus musculus [21] = assay: Increase in life span at the highest nontoxic dose against P-388 tumor cell […] at 100 mg/kg; assay type: functional; conditions: P388; method in brief: as §1

Structure (SMILES): CCOC(=O)Nc1cc2c(c(N)n1)N=C(c1ccc(Cl)cc1)CN2
Mitotic index (L1210 [1]): 0.26
ILS at 12.5 mg/kg (Mus musculus [2]): 37%
ILS at 6.25 mg/kg (Mus musculus [3]): 38%
IC50 (L1210 [4]): 52 nM
ILS at 200 mg/kg (Mus musculus [5]): 38%

IC50 (L1210 [4]): 138 nM
Structure (SMILES): CCOC(=O)Nc1cc2c(c(N)n1)N=C(c1ccc(C)c(C)c1)CN2

IC50 (L1210 [4]): 42 nM
Structure (SMILES): CCOC(=O)Nc1cc2c(c(N)n1)N=C(c1ccc(C)cc1C)CN2

IC50 (L1210 [4]): 18 nM
Structure (SMILES): CCOC(=O)Nc1cc2c(c(N)n1)N=C(c1ccc(Cl)c(Cl)c1)CN2

IC50 (L1210 [4]): < 1 nM
Structure (SMILES): CC[C@]1(O)C[C@H]2CN(CCc3c([nH]c4ccccc34)[C@@](C(=O)OC)(c3cc4c(cc3OC)N(C=O)[C@H]3[C@@](O)(C(=O)OC)[C@H](OC(C)=O)[C@]5(CC)C=CCN6CC[C@]43[C@@H]65)C2)C1 [VINCRISTINE]

IC50 (L1210 [4]): 27 nM
Structure (SMILES): COC(=O)Nc1nc2cc(C(=O)c3cccs3)ccc2[nH]1 [NOCODAZOLE]

IC50 (L1210 [4]): 78 nM
Structure (SMILES): CCOC(=O)Nc1cc2c(c(N)n1)N=C(c1cc(OC)c(OC)c(OC)c1)CN2

Structure (SMILES): CCOC(=O)Nc1cc2c(c(N)n1)N=C(CN(C)c1ccc(OC)cc1)CN2
Mitotic index (L1210 [6]): 0.49
ILS at 25 mg/kg (Mus musculus [7]): 150%
Mitotic index (L1210 [8]): 0.64
IC50 (L1210 [4]): 7.9 nM
ILS at 50 mg/kg (Mus musculus [9]): 80%
ILS at 25 mg/kg (Mus musculus [10]): 133%

IC50 (L1210 [4]): 44 nM
Structure (SMILES): CCOC(=O)Nc1cc2c(c(N)n1)N=C(c1ccc(Cl)cc1Cl)CN2

Structure (SMILES): CCOC(=O)Nc1cc2c(c(N)n1)N=C(c1ccc(OC)cc1)CN2
ILS at 25 mg/kg (Mus musculus [11]): 50%
IC50 (L1210 [4]): 4.1 nM

Structure (SMILES): CCOC(=O)Nc1cc2c(c(N)n1)N=C(c1ccc(C(F)(F)F)cc1)CN2
ILS at 90 mg/kg (Mus musculus [12]): 0%
IC50 (L1210 [4]): 150 nM
ILS at 30 mg/kg (Mus musculus [13]): 0%

Structure (SMILES): CCOC(=O)Nc1cc2c(c(N)n1)N=C(CN(C)c1ccc(C(=O)OC)cc1)CN2
ILS at 25 mg/kg (Mus musculus [14]): 30%
Mitotic index (L1210 [6]): 0.61
Mitotic index (L1210 [15]): 0.44
IC50 (L1210 [4]): 58 nM

Structure (SMILES): CCOC(=O)Nc1cc2c(c(N)n1)N=C(c1ccccc1)CN2
ILS at 12 mg/kg (Mus musculus [16]): 50%
IC50 (L1210 [4]): 4.7 nM

IC50 (L1210 [4]): 23 nM
Structure (SMILES): CCOC(=O)Nc1cc2c(c(N)n1)N=C(c1ccc(N)cc1)CN2

Structure (SMILES): CCOC(=O)Nc1cc2c(c(N)n1)N=C(CN(C)c1ccccc1)CN2
ILS at 100 mg/kg (Mus musculus [17]): 114%
Mitotic index (L1210 [1]): 0.8
Mitotic index (L1210 [8]): 0.77
ILS at 67 mg/kg (Mus musculus [18]): 90%
IC50 (L1210 [4]): 8.4 nM

IC50 (L1210 [4]): 1.22 nM
Structure (SMILES): CCOC(=O)Nc1cc2c(c(N)n1)N=C(c1cccc(OC)c1)CN2

Structure (SMILES): CCOC(=O)Nc1cc2c(c(N)n1)N=C(c1ccc(-c3ccccc3)cc1)CN2
Mitotic index (L1210 [19]): 0.65
Mitotic index (L1210 [6]): 0.42
ILS at 25 mg/kg (Mus musculus [11]): 36%
IC50 (L1210 [4]): 6.1 nM

IC50 (L1210 [4]): 6.8 nM
Structure (SMILES): CCOC(=O)Nc1cc2c(c(N)n1)N=C(c1ccc(F)cc1)CN2

Structure (SMILES): CCOC(=O)Nc1cc2c(c(N)n1)N=C(c1ccc(C)cc1)CN2
ILS at 12 mg/kg (Mus musculus [20]): 30%
IC50 (L1210 [4]): 24 nM

Structure (SMILES): CCOC(=O)Nc1cc2c(c(N)n1)N=C(CN(C)c1ccc(Cl)cc1)CN2
ILS at 100 mg/kg (Mus musculus [21]): 65%
Mitotic index (L1210 [8]): 0.71
IC50 (L1210 [4]): 14.5 nM
